Test results reported in ChEMBL document CHEMBL1140965, “New 1-indanone thiosemicarbazone derivatives active against BVDV” (Eur J Med Chem, 2008).
pEC50: −log10 of the molar value.

Experiments:
[1] = system: Bovine viral diarrhea virus 1; experiment: Antiviral activity against bovine viral diarrhoea virus type-1 NADL in MDBK cells assessed as inhibition of virus-induced cytopathic effect; type: functional, organism-based; settings: Bovine viral diarrhea virus isolates and strains
How it was run: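 MDBK cells seeded at 1 × 10^4 per well in MEM-FBS, 24 h at 37 °C, 5% CO2; medium replaced with serial compound dilutions (DMSO stocks 1 mg/mL), then BVDV inoculum giving >80% CPE by 3 days at 37 °C. Uninfected and virus-only controls on each plate. Read-out is MTS/PMS in MEM-DHS, absorbance 490 nm. EC50 = 50% protection against CPE, logarithmic interpolation from dose-response curves.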

[2] = Selectivity index, ratio of CC50 for MDBK cells to EC50 for bovine viral diarrhoea virus type-1 NADL; type: toxicity, cell-based; settings: cattle, read-out: Ratio CC50/EC50
How it was run: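 Ratio of CC50 to EC50. CC50 comes from a 3-day MTS/PMS proliferation assay on MDBK cells. EC50 comes from protection of MDBK cells against NADL-strain cytopathic effect after 3 days, read by MTS/PMS at 490 nm. Both values were derived by logarithmic interpolation from dose-response curves.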

[3] = Cytotoxicity against MDBK cells after 3 days by MTS/PMS assay; type: cell-based, Bos taurus; settings: cattle
How it was run: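 MDBK cells seeded at 1 × 10^4 per well in MEM-FBS; serial compound dilutions added 24 h later (DMSO stocks 1 mg/mL). Cells proliferated 3 days at 37 °C. MTS/PMS was then added for 3 h at 37 °C and absorbance read at 490 nm. Viability is the percentage of untreated-cell absorbance. CC50 = 50% inhibition of proliferation, logarithmic interpolation from dose-response curves.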

Human alphaherpesvirus 1 = experiment: Antiviral activity against HSV1 F; type: functional, organism-based; settings: Human alphaherpesvirus 1, F
[4] = system: Vesicular stomatitis virus; experiment: Antiviral activity against Vesicular stomatitis virus type-1 Indiana; type: functional, organism-based
[5] = system: Human immunodeficiency virus 1; experiment: Antiviral activity against HIV1; type: functional, organism-based
Poliovirus 1 = experiment: Antiviral activity against poliovirus type-1 Sabin; type: functional, organism-based; settings: Enterovirus C

Row | Compound | pEC50 [1] | selectivity ratio [2] | CC50 at 72 h [3] [µM] | pEC50 (Human alphaherpesvirus 1) | pEC50 [4] | pEC50 [5] | pEC50 (Poliovirus 1)
1 | NC(=S)N/N=C1\CCc2ccccc21 | 4.74 | 8.6 | 156 | – | – | – | –
2 | Cc1cccc2c1CC/C2=N\NC(N)=S | 5.09 | 20.3 | 165 | – | – | – | –
3 | Cc1ccc2c(c1)CC/C2=N\NC(N)=S | 5.19 | 20.1 | 130 | – | – | – | –
4 | NC(=S)N/N=C1\CCc2cc(Cl)ccc21 | 5.06 | > 3.07 | > 27 | – | – | – | –
5 | COc1ccc2c(c1)CC/C2=N\NC(N)=S | 4.73 | 7.93 | 149 | – | – | – | –
6 | Cc1cc2c(c(C)c1Cl)CC/C2=N\NC(N)=S | < 4.95 | < 6.53 | 72.5 | – | – | – | –
7 | Cc1cc2c(c(C)c1Cl)/C(=N/NC(N)=S)CC2 | 5.13 | 10.9 | 80.7 | – | – | – | –
8 | COc1cccc2c1CC/C2=N\NC(N)=S | 3.62 | 3.39 | 822 | – | – | – | –
9 | COc1ccc2c(c1)/C(=N/NC(N)=S)CC2 | 4.59 | 4.09 | 106 | – | – | – | –
10 | COc1ccc2c(c1OC)CC/C2=N\NC(N)=S | 4.94 | 12.2 | 141 | – | – | – | –
11 | NC(=S)N/N=C1\CCc2cc(Br)ccc21 | 5.74 | > 8.29 | > 15 | – | – | – | –
12 | Cc1cc(C)c2c(c1)CC/C2=N\NC(N)=S | – | – | 51.7 | – | – | – | –
13 | Cc1cc(C)c2c(c1Br)CC/C2=N\NC(N)=S | 5.05 | 15.5 | 139 | – | – | – | –
14 | COc1cc2c(cc1OC)/C(=N/NC(N)=S)CC2 | 5.76 | 80.3 | 140 | < 4.19 | < 4.12 | < 4.42 | 4.19
15 | NC(=O)c1ncn([C@@H]2O[C@H](CO)[C@@H](O)[C@H]2O)n1 [RIBAVIRIN] | 5.34 | – | 54 | – | – | – | –
